This is an account of results in ChEMBL document CHEMBL1150123, “Constituents of the twigs of Hernandia ovigera that inhibit the transformation of JB6 murine epidermal cells” (J Nat Prod, 2002).

Assay [1] in a line: Inhibition of 12-O-tetradecanoylphorbol 13-acetate-induced transformation of mouse JB6 cells after 14 days by soft agar assay. Type of assay: functional, cell-based.
Assay [2] can be described thus: Cytotoxicity against mouse JB6 cells after 3 days by trypan blue staining. Type of assay: cell-based. The settings on record: JB6, 72 h. The essentials:
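JB6 cells at 1×10^4 cells/mL were preincubated 24 h, then exposed to a range of test-compound concentrations for 3 days. Trypsinized cells were mixed with 0.4% trypan blue, and percent viability was scored microscopically.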

Assay [3] is described as follows: Ratio of IC50 for mouse JB6 cells to IC50 for inhibition of 12-O-tetradecanoylphorbol 13-acetate-induced transformation of mouse JB6 cells. The essentials: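 Ratio of two IC50s. The first is trypan blue cytotoxicity: JB6 cells, 24 h preincubation, 3-day exposure. The second is soft-agar transformation: TPA-sensitive P+ JB6 cells in 0.5% agar with TPA plus compound, triplicate wells, 14 days at 37 °C. Colonies of ≥15 cells were counted in three 0.25 cm² areas. Frequency is relative to TPA and 0.1% DMSO controls.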

≈ marks a conversion by molar mass, not a printed value. Where only a bound is given, the exact number is not on record here.

In the case of `COc1cc([C@H]2OC[C@H]3[C@@H]2CO[C@@H]3c2cc(OC)c(OC)c(OC)c2)cc(OC)c1OC`, the IC50 (as a rule, the concentration that inhibits the measured activity by half) in assay [1] was over 4 µg/mL.

`COc1cc2c(cc1OC)C(=O)N(C)CC2` yielded an IC50 in assay [1] of over 4 µg/mL.

The compound `COc1cc(C[C@H]2C(=O)OC[C@@H]2Cc2ccc3c(c2)OCO3)cc(OC)c1OC` yielded an IC50 in assay [1] of over 4 µg/mL.

For the compound `COc1cc([C@@H]2OC[C@@H]3C(=O)OC[C@@H]32)cc(OC)c1OC` [CARUILIGNAN C], in assay [1], the IC50 is over 4 µg/mL.

In turn, `COc1cc([C@@H]2c3c(cc4c(c3OC)OCO4)[C@H](OC(C)=O)[C@H]3COC(=O)[C@@H]23)cc(OC)c1OC` showed an IC50 in assay [1] of over 4 µg/mL.

With `COc1cc([C@H]2OC[C@H]3[C@@H]2CO[C@H]3c2cc(OC)c(OC)c(OC)c2)cc(OC)c1OC` [EPIYANGAMBIN], the IC50 in assay [2] was 5.7 µg/mL (≈ 12.8 µM); in assay [1], 0.4 µg/mL (≈ 0.896 µM). Also, the “Ratio IC50” value in assay [3] is 10.

In the case of `COc1cc([C@@H]2OC[C@H]3[C@@H]2CO[C@H]3c2cc(OC)c3c(c2)OCO3)cc(OC)c1OC` [DIASESARTEMIN], in assay [1], the IC50 was over 4 µg/mL.

`COc1cc([C@@H]2c3cc4c(cc3[C@H](OC(C)=O)[C@H]3COC(=O)[C@@H]23)OCO4)cc(OC)c1OC`: the IC50 in assay [2] was determined as 1.2 µg/mL (≈ 2.63 µM); in assay [1] it was 0.15 µg/mL (≈ 0.329 µM). The “Ratio IC50” value in assay [3] is 10.

With `COc1cc(C[C@H]2C(=O)OC[C@@H]2Cc2cc(OC)c3c(c2)OCO3)cc(OC)c1OC`, the IC50 in assay [1] was over 4 µg/mL.

`COc1ccc([C@@H]2OC[C@@H]3[C@H]2CO[C@@H]3c2cc(OC)c(OC)c(OC)c2)cc1OC` had an IC50 in assay [1] of over 4 µg/mL.
